Test [1] relates to CHO. As to the kind of experiment: Induction of cAMP generation in wild-type CHO cells at 10 uM. The settings on record: Cricetulus griseus. The test is classed as functional, cell-based. The procedure, abridged:
(§1)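 Test compounds at 10 µM applied to CHO cells transfected with GPR12 and, in parallel, to untransfected wild-type CHO cells, which serve as the receptor-free comparison. The read-out is cAMP production in each cell line. The assay follows literature cAMP methods.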

For test [2], the target named is T1, G-protein coupled receptor 12 (Homo sapiens) (UniProt P47775).
T1 sequence (whole entry): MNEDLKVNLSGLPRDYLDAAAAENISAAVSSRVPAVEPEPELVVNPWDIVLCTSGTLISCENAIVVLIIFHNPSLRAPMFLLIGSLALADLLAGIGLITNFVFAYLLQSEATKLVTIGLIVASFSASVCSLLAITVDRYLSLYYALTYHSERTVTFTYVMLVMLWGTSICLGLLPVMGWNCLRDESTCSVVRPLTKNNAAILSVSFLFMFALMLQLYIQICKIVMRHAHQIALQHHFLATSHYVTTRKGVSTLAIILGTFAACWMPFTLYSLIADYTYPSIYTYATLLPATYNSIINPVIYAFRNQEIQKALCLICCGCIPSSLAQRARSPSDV
As to the kind of experiment: Activity at GPR12 expressed in CHO cells assessed as induction of cAMP production at 10 uM. The test is classed as functional, cell-based. The procedure, abridged:
as §1

Activity calls are given as the source filed them. The rule behind the calls is not given here.

Among the data in ChEMBL document CHEMBL1156545, “Unusual C25 steroid isomers with bicyclo[4.4.1]A/B rings from a volcano ash-derived fungus Penicillium citrinum” (J Nat Prod, 2008) are Activity values, retold here.

For the compound `C[C@@H](O)/C=C/[C@](C)(O)[C@H]1CC[C@H]2C3=CC(=O)[C@H]4CC(=CC[C@H](O)C4)[C@H]3CC[C@@]21C`, the outcome in test [1] was inactive. In addition, the outcome in test [2] was Active.
For `C[C@H](O)/C=C/[C@](C)(O)[C@H]1CC[C@H]2C3=CC(=O)[C@H]4CC(=CC[C@H](O)C4)[C@H]3CC[C@@]21C`, in that order: “inactive” and “Active”.
The corresponding values for `C/C(=C\[C@@H](O)[C@H](C)O)[C@H]1CC[C@H]2C3=CC(=O)[C@H]4CC(=CC[C@H](O)C4)[C@H]3CC[C@]12C` are “inactive” and “Active”.
On to `C/C(=C\[C@H](O)[C@H](C)O)[C@H]1CC[C@H]2C3=CC(=O)[C@H]4CC(=CC[C@H](O)C4)[C@H]3CC[C@]12C`, for which the result in test [1] was inactive. The result in test [2] was Active.
Take `CO[C@H](/C=C(\C)[C@H]1CC[C@H]2C3=CC(=O)[C@H]4CC(=CC[C@H](O)C4)[C@H]3CC[C@]12C)[C@@H](C)O`: the outcome in test [1] was inactive. Also, in test [2], the result was Active.
